Calls of active or inactive are those of the source. The rule behind the calls is not given here.
Columns and labels:
Mus musculus [1] = experiment: Toxicity in nude mouse xenografted with human A431 cells assessed as mortality at 200 mg/kg/day, po qd after 12 days; assay type: organism-based, A-431; set-up: route oral; details: in vivo, 288 h
Method in brief: (§1)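 A431 xenograft; dosing began once tumours reached 50–150 mm³. Mice randomized, n = 6/group, given test agent, gefitinib reference or vehicle by oral gavage once daily at 200 mg/kg/day. Body weight and tumour volume recorded twice weekly; mortality and weight loss noted over treatment (tumour mass read on days 0, 4, 7, 10, 12).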

Mus musculus [2] = experiment: Toxicity in nude mouse xenografted with human A431 cells assessed as weight loss at 200 mg/kg/day, po qd after 12 days; assay type: organism-based, A-431; set-up: route oral; details: in vivo, 288 h; method in brief: as §1
Cytochrome P450 3A4 = Cytochrome P450 3A4 (Homo sapiens, UniProt P08684); experiment: Inhibition of human recombinant CYP3A4 after 20 mins by LC/MS/MS analysis; assay type: ADME
Cytochrome P450 3A4, sequence (P08684 whole entry): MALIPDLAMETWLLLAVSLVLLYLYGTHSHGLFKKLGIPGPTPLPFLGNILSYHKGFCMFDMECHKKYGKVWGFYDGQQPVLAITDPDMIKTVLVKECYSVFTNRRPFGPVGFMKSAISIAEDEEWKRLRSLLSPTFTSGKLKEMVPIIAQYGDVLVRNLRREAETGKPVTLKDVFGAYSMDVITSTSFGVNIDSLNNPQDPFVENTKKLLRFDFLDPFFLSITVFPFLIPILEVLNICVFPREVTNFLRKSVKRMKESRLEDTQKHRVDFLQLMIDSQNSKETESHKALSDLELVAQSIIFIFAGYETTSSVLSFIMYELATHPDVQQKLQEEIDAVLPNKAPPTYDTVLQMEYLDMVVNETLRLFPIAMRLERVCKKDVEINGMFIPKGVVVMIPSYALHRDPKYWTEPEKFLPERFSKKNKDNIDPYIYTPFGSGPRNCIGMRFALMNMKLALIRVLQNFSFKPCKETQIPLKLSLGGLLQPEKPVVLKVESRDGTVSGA

Cytochrome P450 2C9 = Cytochrome P450 2C9 (Homo sapiens, UniProt P11712); experiment: Inhibition of human recombinant CYP2C9 after 20 mins by LC/MS/MS analysis; assay type: ADME
Cytochrome P450 2C9, sequence (P11712 whole entry): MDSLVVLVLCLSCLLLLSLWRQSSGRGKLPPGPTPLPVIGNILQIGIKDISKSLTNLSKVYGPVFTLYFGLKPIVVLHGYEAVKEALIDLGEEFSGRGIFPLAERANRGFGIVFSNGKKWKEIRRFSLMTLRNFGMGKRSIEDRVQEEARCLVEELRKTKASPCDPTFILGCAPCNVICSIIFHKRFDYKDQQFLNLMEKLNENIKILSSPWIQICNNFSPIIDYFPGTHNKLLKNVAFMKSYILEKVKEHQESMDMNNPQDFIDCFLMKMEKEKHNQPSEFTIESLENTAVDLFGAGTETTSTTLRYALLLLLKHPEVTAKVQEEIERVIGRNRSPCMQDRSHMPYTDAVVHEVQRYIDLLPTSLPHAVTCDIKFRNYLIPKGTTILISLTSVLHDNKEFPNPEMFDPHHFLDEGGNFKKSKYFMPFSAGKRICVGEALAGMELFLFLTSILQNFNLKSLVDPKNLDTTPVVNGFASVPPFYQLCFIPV

SW-620 = experiment: Cytotoxicity against human SW620 cells after 48 hrs by CellTiter-Glo assay; assay type: functional, cell-based; details: SW-620, 48 h
[3] = tested on: Epidermal growth factor receptor (Homo sapiens), P00533 [T790M]; experiment: Inhibition of EGFR T790M mutant (unknown origin) incubated for 5 mins prior to ATP addition measured after 30 mins by HTRF method; assay type: protein assay
Epidermal growth factor receptor (Homo sapiens), P00533 [T790M], sequence (P00533 whole entry T790M): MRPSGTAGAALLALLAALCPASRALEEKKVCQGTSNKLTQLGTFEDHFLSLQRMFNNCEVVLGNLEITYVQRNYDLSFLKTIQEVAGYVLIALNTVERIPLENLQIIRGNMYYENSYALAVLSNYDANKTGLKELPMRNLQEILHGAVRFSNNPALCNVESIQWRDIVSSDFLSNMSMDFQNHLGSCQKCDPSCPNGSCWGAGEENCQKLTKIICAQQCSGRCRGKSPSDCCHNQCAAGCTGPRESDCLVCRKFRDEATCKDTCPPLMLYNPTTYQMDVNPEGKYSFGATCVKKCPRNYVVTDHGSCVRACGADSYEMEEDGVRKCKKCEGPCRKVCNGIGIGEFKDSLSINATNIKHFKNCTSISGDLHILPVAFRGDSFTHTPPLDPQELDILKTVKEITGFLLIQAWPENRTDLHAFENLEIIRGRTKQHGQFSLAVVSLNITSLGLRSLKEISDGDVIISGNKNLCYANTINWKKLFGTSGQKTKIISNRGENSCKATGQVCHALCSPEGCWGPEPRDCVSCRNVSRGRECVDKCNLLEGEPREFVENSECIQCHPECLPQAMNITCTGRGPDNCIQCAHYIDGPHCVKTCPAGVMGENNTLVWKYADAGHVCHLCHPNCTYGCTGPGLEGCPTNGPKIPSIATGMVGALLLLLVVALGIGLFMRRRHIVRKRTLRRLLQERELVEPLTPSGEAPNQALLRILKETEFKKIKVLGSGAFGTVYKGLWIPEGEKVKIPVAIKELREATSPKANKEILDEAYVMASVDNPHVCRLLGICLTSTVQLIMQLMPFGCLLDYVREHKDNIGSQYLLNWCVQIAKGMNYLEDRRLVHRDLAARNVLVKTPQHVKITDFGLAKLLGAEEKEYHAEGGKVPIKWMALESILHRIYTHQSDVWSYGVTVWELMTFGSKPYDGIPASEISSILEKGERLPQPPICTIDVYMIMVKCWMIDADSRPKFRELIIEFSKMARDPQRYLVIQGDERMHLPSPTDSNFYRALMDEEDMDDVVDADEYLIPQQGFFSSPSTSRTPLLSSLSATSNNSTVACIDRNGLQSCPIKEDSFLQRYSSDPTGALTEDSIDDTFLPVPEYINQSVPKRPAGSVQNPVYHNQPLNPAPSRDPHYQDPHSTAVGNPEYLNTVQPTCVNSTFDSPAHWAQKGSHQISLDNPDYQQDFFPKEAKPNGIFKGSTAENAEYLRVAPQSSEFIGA

A549 = experiment: Cytotoxicity against human A549 cells after 48 hrs by CellTiter-Glo assay; assay type: functional, cell-based; details: A549, 48 h
K562 = experiment: Cytotoxicity against human K562 cells after 48 hrs by CellTiter-Glo assay; assay type: functional, cell-based; details: K562, 48 h
Cytochrome P450 1A2 = target: T1, Cytochrome P450 1A2 (Homo sapiens, UniProt P05177); experiment: Inhibition of human recombinant CYP1A2 after 20 mins by LC/MS/MS analysis; assay type: ADME
T1 sequence (P05177 whole entry): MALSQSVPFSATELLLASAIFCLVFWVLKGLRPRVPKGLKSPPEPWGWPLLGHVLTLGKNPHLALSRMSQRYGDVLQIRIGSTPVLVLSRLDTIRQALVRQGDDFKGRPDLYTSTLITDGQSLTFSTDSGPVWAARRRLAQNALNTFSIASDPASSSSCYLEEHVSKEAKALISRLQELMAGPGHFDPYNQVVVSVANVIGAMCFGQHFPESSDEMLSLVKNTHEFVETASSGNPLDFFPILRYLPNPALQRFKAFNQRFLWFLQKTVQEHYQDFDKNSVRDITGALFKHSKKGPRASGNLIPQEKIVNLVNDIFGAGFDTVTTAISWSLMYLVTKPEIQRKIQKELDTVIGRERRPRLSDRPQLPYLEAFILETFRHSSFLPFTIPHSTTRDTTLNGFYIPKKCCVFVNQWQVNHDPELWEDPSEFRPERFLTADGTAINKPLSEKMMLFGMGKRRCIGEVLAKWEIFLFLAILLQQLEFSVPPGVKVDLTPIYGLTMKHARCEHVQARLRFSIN

Cytochrome P450 2D6 = Cytochrome P450 2D6 (Homo sapiens, UniProt P10635); experiment: Inhibition of human recombinant CYP2D6 after 20 mins by LC/MS/MS analysis; assay type: ADME
Cytochrome P450 2D6, sequence (P10635 whole entry): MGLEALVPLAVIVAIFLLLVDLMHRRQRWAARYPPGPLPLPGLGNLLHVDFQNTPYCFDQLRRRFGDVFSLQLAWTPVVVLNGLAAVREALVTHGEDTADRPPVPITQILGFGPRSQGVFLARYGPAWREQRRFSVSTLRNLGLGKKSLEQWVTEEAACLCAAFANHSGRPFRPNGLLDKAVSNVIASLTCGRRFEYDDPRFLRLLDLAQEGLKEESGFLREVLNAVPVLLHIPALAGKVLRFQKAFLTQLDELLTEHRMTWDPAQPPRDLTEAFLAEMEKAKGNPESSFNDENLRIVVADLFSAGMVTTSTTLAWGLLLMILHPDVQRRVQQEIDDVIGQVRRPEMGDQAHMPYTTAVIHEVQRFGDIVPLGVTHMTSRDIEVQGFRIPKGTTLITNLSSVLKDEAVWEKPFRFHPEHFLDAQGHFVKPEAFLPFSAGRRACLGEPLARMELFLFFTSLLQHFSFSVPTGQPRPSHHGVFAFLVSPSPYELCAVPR

[4] = target: T2, Epidermal growth factor receptor (Homo sapiens, UniProt P00533); details: A-431, at 1 µM
T2 sequence (P00533 whole entry): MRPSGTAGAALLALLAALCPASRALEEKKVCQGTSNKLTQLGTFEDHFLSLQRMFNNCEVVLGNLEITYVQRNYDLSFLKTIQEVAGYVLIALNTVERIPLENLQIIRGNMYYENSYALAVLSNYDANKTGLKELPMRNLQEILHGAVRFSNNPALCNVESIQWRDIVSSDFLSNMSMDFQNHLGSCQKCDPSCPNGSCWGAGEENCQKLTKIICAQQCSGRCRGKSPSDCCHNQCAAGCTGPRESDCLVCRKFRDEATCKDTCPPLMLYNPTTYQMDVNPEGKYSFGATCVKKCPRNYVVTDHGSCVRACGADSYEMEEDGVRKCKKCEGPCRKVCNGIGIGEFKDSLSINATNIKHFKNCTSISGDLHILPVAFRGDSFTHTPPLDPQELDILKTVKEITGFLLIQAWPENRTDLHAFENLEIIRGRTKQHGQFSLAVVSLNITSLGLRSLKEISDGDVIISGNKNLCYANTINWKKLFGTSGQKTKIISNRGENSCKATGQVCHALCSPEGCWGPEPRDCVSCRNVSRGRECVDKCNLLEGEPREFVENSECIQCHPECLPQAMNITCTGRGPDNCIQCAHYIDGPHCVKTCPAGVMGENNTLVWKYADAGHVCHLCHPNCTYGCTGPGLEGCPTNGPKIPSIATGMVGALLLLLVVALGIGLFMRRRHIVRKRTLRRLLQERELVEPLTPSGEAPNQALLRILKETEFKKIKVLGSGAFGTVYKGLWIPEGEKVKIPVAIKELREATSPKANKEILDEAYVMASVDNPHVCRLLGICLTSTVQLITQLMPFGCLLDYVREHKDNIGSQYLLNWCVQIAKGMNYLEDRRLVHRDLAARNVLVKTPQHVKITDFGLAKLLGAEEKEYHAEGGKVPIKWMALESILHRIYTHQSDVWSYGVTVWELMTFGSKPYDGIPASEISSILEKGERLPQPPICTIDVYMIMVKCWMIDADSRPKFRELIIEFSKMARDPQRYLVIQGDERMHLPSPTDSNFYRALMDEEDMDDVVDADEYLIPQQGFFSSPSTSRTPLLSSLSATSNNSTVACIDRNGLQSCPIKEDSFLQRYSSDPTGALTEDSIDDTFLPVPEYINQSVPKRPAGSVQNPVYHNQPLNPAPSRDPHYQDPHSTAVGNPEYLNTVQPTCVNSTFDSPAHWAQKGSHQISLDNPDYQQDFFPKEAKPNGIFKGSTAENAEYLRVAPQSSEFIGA

Mus musculus [5] = experiment: AUC (0 to 24 hrs) in BALB/c mouse at 10 mg/kg, po; assay type: ADME, organism-based, Plasma; set-up: time < 24 hr, dose 10 mg/kg, route oral; details: in vivo
Method in brief: (§2)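 Mice (12 per treatment group) received a single dose, either intravenously at 3 mg/kg or orally at 10 mg/kg. Plasma exposure was followed over 24 h to derive AUC(0–24 h) in μM·min, t1/2 and tmax in min, and Cmax in μM. Oral bioavailability (F%) was derived from the oral versus i.v. data.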

[6] = Cmax in BALB/c mouse at 10 mg/kg, po; assay type: ADME, organism-based; set-up: dose 10 mg/kg, route oral; details: in vivo; method in brief: as §2
[7] = Half life in BALB/c mouse at 3 mg/kg, iv; assay type: ADME, organism-based; set-up: dose 3 mg/kg, route intravenous; details: in vivo; method in brief: as §2
A-431 = experiment: animal or person; assay type: functional, Homo sapiens; details: Mus musculus, A-431, 288 h, route oral, read-out: TGI
[8] = Half life in BALB/c mouse at 10 mg/kg, po; assay type: ADME, organism-based; set-up: dose 10 mg/kg, route oral; details: in vivo; method in brief: as §2
Mus musculus [9] = experiment: Oral bioavailability in BALB/c mouse at 10 mg/kg; assay type: ADME, organism-based; details: in vivo; method in brief: as §2
[10] = Tmax in BALB/c mouse at 3 mg/kg, iv; assay type: ADME, organism-based; set-up: dose 3 mg/kg, route intravenous; details: in vivo; method in brief: as §2
[11] = Cmax in BALB/c mouse at 3 mg/kg, iv; assay type: ADME, organism-based; set-up: dose 3 mg/kg, route intravenous; details: in vivo; method in brief: as §2
[12] = target: Voltage-gated inwardly rectifying potassium channel KCNH2 (Homo sapiens, UniProt Q12809); experiment: Inhibition of human ERG channel by patch clamp assay
Voltage-gated inwardly rectifying potassium channel KCNH2, sequence (Q12809 whole entry): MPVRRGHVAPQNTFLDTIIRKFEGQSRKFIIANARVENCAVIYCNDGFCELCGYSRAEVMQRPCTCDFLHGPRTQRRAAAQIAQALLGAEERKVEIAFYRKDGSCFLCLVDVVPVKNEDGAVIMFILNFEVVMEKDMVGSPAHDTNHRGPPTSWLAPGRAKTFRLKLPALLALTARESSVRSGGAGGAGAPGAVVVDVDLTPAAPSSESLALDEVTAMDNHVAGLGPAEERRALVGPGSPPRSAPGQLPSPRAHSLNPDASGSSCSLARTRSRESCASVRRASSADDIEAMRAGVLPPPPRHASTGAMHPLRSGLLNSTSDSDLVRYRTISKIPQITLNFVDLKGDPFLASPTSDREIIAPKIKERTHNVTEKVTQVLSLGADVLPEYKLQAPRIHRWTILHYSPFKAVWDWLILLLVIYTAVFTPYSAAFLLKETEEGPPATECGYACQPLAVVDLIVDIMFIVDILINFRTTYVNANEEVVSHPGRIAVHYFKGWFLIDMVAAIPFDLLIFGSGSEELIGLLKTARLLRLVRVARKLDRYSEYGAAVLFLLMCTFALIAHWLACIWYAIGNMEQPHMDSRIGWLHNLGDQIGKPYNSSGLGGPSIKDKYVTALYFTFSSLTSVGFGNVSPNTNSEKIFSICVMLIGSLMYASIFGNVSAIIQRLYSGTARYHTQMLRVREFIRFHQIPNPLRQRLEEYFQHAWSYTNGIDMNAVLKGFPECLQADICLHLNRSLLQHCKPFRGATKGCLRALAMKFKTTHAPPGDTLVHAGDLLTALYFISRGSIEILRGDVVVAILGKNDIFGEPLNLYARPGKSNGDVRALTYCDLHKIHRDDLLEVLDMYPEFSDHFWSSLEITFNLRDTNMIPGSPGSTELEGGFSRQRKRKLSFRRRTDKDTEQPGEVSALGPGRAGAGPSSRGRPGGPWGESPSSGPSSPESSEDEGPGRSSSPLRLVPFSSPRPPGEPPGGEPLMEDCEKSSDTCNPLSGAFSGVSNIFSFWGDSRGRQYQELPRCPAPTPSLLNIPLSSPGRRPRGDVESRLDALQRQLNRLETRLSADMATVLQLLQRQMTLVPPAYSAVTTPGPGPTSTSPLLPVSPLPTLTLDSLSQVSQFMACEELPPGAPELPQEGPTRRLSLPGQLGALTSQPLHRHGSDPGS

Mus musculus [13] = experiment: AUC (0 to 24 hrs) in BALB/c mouse at 3 mg/kg, iv; assay type: ADME, organism-based, Plasma; set-up: time < 24 hr, dose 3 mg/kg, route intravenous; details: in vivo; method in brief: as §2
[14] = Tmax in BALB/c mouse at 10 mg/kg, po; assay type: ADME, organism-based; set-up: dose 10 mg/kg, route oral; details: in vivo; method in brief: as §2
[15] = target: T2, Epidermal growth factor receptor; experiment: Inhibition of wild type EGFR (unknown origin) incubated for 5 mins prior to ATP addition measured after 30 mins by HTRF method
[16] = target: T2, Epidermal growth factor receptor; experiment: Ratio of IC50 for wild type EGFR in human A431 cells to IC50 for wild type EGFR (unknown origin); assay type: cell-based; details: A-431

| SMILES | Activity (Mus musculus [1]) | Activity (Mus musculus [2]) | IC50 (Cytochrome P450 3A4) [µM] | IC50 (Cytochrome P450 2C9) [µM] | IC50 (SW-620) [µM] | inhibition [3] | IC50 (A549) [µM] | IC50 (K562) [µM] | IC50 (Cytochrome P450 1A2) [µM] | IC50 (Cytochrome P450 2D6) [µM] | further results |
| --- | --- | --- | --- | --- | --- | --- | --- | --- | --- | --- | --- |
| COc1cc2ncnc(Nc3ccc(F)c(Cl)c3)c2cc1OCCCN1CCOCC1 [GEFITINIB] | Non-toxic | Non-toxic | – | – | – | – | – | – | – | – | – |
| CN(C)C/C=C/C(=O)N1CCOc2cc3ncnc(Nc4ccc(OCc5cccc(F)c5)c(Cl)c4)c3cc21 | – | – | > 10 | > 10 | 6.2 | Active | > 10 | > 10 | > 10 | > 10 | – |
| CN(C)C/C=C/C(=O)N1CCOc2cc3ncnc(Nc4ccc(F)c(Cl)c4)c3cc21 | Non-toxic | Non-toxic | > 10 | > 10 | 25.4 | Active | > 10 | > 10 | > 10 | > 10 | inhibition [4]: Active; AUC (Mus musculus [5]): 133 µM·min; Cmax [6]: 360 nM; half-life [7]: 12.7 h; inhibition in vivo at 200 mg/kg/day (A-431): 66.8%; half-life [8]: 9.13 h; F (Mus musculus [9]): 26.1%; Tmax [10]: 2 min; Cmax [11]: 290 nM; IC50 [12]: > 10 µM; AUC (Mus musculus [13]): 25.4 µM·min; Tmax [14]: 0.75 h |
| Fc1ccc(Nc2ncnc3cc4c(cc23)NCCO4)cc1Cl | – | – | – | – | – | – | – | – | – | – | IC50 [15]: 0.00129 µM; Ratio IC50 [16]: 20000 |

Source: ChEMBL document CHEMBL2440024, “Design, Synthesis, and Biological Evaluation of Novel Conformationally Constrained Inhibitors Targeting EGFR” (ACS Med Chem Lett, 2013)
